Source: ChEMBL document CHEMBL5136964, “Truncated S-MGBs: towards a parasite-specific and low aggregation chemotype” (RSC Med Chem, 2021)
In brackets after ≈: the same amount, converted by molar mass.

Columns and labels:
DNA = experiment: Binding affinity to DNA (unknown origin) assessed as change in melting temperature at 2:1 compound to DNA ratio by UV-visible spectrophotometry; format: nucleic-acid assay
Procedure, shortened: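 Duplex oligomer at 6 × 10⁻⁶ M in 10 mM PBS (pH 7.4) with 50 mM NaCl was annealed (90 °C, then unaided cooling) and mixed at 2 S-MGB:1 helix; the reference had no ligand. Samples were heated 10–90 °C and cooled 80–10 °C at 0.5 °C min⁻¹, with A260 recorded. Tm came from a Boltzmann sigmoid fit; three repeats.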

[1] = system: Trypanosoma brucei brucei; experiment: Antiparasitic activity against bloodstream form of Trypanosoma brucei brucei Lister 427 measured after 48 hrs by alamar blue assay; format: functional
Staphylococcus aureus = experiment: Antibacterial activity against Staphylococcus aureus ATCC 43300 measured after 18 hrs by two-fold serial dilution method; format: functional
Enterococcus faecalis = experiment: Antibacterial activity against Enterococcus faecalis ATCC 51299 measured after 18 hrs by two-fold serial dilution method; format: functional
[2] = Aggregation property of compound in 0.1 M pH 5 sodium acetate buffer at 1.5 mM by 1H-NMR spectra analysis; format: physicochemical; settings: pH 5, 1500 µM
[3] = system: Trypanosoma brucei brucei; experiment: Antiparasitic activity against bloodstream form of tbat1-/- deficient Trypanosoma brucei brucei measured after 48 hrs by alamar blue assay; format: functional, organism-based
[4] = Aggregation property of compound at 1.5 mM by 1H-NMR spectra analysis; settings: 1500 µM
Trypanosoma congolense [5] = experiment: Antitrypanosomal activity against bloodstream form of Trypanosoma congolense measured after 48 hrs by alamar blue assay; format: functional, organism-based
Procedure, shortened: (§1)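 Bloodstream-form T. congolense IL3000 and derived diminazene-resistant lines were grown at 34 °C in humidified 5% CO2 in supplemented MEM with 20% goat serum. Cells at 2.5×10^5 per mL were seeded into serial compound dilutions and incubated 48 h. 0.49 mM resazurin solution was then added for a further 24 h.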

Trypanosoma congolense [6] = experiment: Antitrypanosomal activity against bloodstream form of diminazene-resistant Trypanosoma congolense DimR measured after 48 hrs by alamar blue assay; format: functional, organism-based; procedure, shortened: as §1
[7] = Resistance factor, ratio of EC50 for bloodstream form of diminazene-resistant Trypanosoma congolense EMS MUT DimR to EC50 for wild-type bloodstream form of Trypanosoma congolense; format: functional
Procedure, shortened: (§2)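 The ratio was taken from Alamar Blue EC50s for resistant and wild-type IL3000 bloodstream-form T. congolense. Cells at 2.5×10^5 per mL were grown at 34 °C in 5% CO2 in supplemented MEM with compound for 48 h, then with resazurin for 24 h.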

Trypanosoma congolense [8] = experiment: Antitrypanosomal activity against bloodstream form of diminazene-resistant Trypanosoma congolense EMS MUT DimR measured after 48 hrs by alamar blue assay; format: functional, organism-based; procedure, shortened: as §1
Trypanosoma vivax = experiment: Antitrypanosomal activity against Trypanosoma vivax STIB 719 by [3H]-hypoxanthine incorporation assay; format: functional, organism-based
[9] = Resistance factor, ratio of EC50 for bloodstream form of tbat1-/- deficient Trypanosoma brucei brucei to EC50 for wild-type bloodstream form of Trypanosoma brucei brucei; format: functional
[10] = Resistance factor, ratio of EC50 for bloodstream form of diminazene-resistant Trypanosoma congolense DimR to EC50 for bloodstream form of wild-type Trypanosoma congolense; format: functional; procedure, shortened: as §2
[11] = Resistance factor, ratio of EC50 for bloodstream form of Trypanosoma brucei brucei B48 to EC50 for wild-type bloodstream form of Trypanosoma brucei brucei; format: functional
Leishmania donovani = experiment: Antileishmanial activity against Leishmania donovani MHOM/ET/67:LV82 amastigotes infected in BMDM cell measured after 48 hrs by luciferase assay; format: functional, organism-based; settings: MHOM/ET/67:LV82, BMDM
Procedure, shortened: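 Bone marrow-derived macrophages (0.5×10^5/well) were infected at a 20:1 […] ratio with luciferase-expressing L. donovani LV82. Free parasites were removed at 24 h post-infection, then doubling dilutions were added, starting at 25 or 20 μg mL⁻¹ from a 1 mg mL⁻¹ DMSO stock. At 72 h, luciferin (150 μg mL⁻¹) was added and bioluminescence suppression read against controls.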

[12] = system: Trypanosoma brucei brucei; experiment: Antiparasitic activity against wild-type Trypanosoma brucei brucei measured after 48 hrs by alamar blue assay; format: functional, organism-based
[13] = Diffusion coefficient of compound in 50% v/v pH 5 sodium acetate buffer in DMSO-d6 at 1.5 mM by DOSY analysis; format: physicochemical; settings: pH 5, 1500 µM
[14] = Aggregation property of compound in 45% DMSO-d6:55% 0.1 M pH 5 sodium acetate buffer at 1.5 mM by 1H-NMR spectra analysis; format: physicochemical; settings: pH 5, 1500 µM
Procedure, shortened: (§3)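 Proton NMR series at a fixed 1.5 mM S-MGB. DMSO-d6 was stepped down by 5% from 80% to 25% by adding 0.1 M pH 5 sodium acetate buffer, giving twelve solvent compositions per compound.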

[15] = Cytotoxicity against rat L6 cells assessed as reduction in cell viability measured after 69 hrs by alamar blue assay; format: toxicity, cell-based
Trypanosoma congolense [16] = experiment: Antitrypanosomal activity against bloodstream form of Trypanosoma congolense IL3000 measured after 48 hrs by alamar blue assay; format: functional, organism-based; settings: IL3000, 48 h; procedure, shortened: as §1
[17] = system: Trypanosoma brucei brucei; experiment: Antiparasitic activity against bloodstream form of Trypanosoma brucei brucei B48 measured after 48 hrs by alamar blue assay; format: functional, organism-based; settings: B48, 48 h
[18] = Aggregation property of compound in 70% v/v 0.1 M pH 5 sodium acetate buffer in DMSO-d6 at 1.5 mM by 1H-NMR spectra analysis; format: physicochemical; settings: pH 5, 1500 µM; procedure, shortened: as §3

Row | SMILES | ΔTm (DNA) | EC50 [1] | MIC80 (Staphylococcus aureus) | MIC80 (Enterococcus faecalis) | other results
1 | CN1CCN(C(=O)c2cc(NC(=O)c3ccc(/C=C/c4cnc5ccccc5c4)cc3)cn2C)CC1 | 2 °C |  |  |  | 
2 | COc1cccc(/C=C/c2ccc(C(=O)Nc3cc(C(=O)NN(C)C)n(C)c3)cc2)c1 | 0 °C |  |  |  | 
3 | COc1ccc(/C=C/c2ccc(C(=O)Nc3cc(C(=O)NN(C)C)n(C)c3)cn2)cc1 | 0 °C | > 50000 nM | > 50 µM | > 50 µM | 
4 | Cn1cc(NC(=O)c2ccc(/C=C/c3cnc4ccccc4c3)cc2)cc1C(=O)NCCN1CCOCC1 | 10 °C | 3120 nM | > 50 µM | > 50 µM | Activity [2]: Active; EC50 [3]: 550 nM; Activity [4]: Active; EC50 (Trypanosoma congolense [5]): 3400 nM; EC50 (Trypanosoma congolense [6]): 3100 nM; Ratio EC50 [7]: 0.9; EC50 (Trypanosoma congolense [8]): 3200 nM; EC50 (Trypanosoma vivax): 760 nM; Ratio EC50 [9]: 0.5; Ratio EC50 [10]: 0.9; Ratio EC50 [11]: 0.5; EC50 (Leishmania donovani): 1600 nM; EC50 [12]: 1200 nM; D [13]: 1.75 10^-10 m²/s; Activity [14]: Active; EC50 at 69 h [15]: 6700 nM; EC50 (Trypanosoma congolense [16]): 870 nM; EC50 [17]: 600 nM; Activity [18]: Active
5 | COc1cccc(/C=C/c2ccc(C(=O)Nc3cc(C(=O)Nc4cc(C(=O)NCCN5CCOCC5)n(C)c4)n(C)c3)cc2)c1 | 10 °C | 780 nM | 6.25 µM (≈ 3.82 µg/mL) | 25 µM (≈ 15.3 µg/mL) | 
6 | COc1cccc(/C=C/c2ccc(C(=O)Nc3cc(C(=O)N4CCN(C)CC4)n(C)c3)cc2)c1 | 0 °C | > 50000 nM | > 50 µM | > 50 µM | 
7 | CN[C@H](CC(C)C)C(=O)N[C@H]1C(=O)N[C@@H](CC(N)=O)C(=O)N[C@H]2C(=O)N[C@H]3C(=O)N[C@H](C(=O)N[C@H](C(=O)O)c4cc(O)cc(O)c4-c4cc3ccc4O)[C@H](O)c3ccc(c(Cl)c3)Oc3cc2cc(c3O[C@@H]2O[C@H](CO)[C@@H](O)[C@H](O)[C@H]2O[C@H]2C[C@](C)(N)[C@H](O)[C@H](C)O2)Oc2ccc(cc2Cl)[C@H]1O [VANCOMYCIN] |  |  | 0.39 µM (≈ 0.565 µg/mL) | 6.25 µM (≈ 9.06 µg/mL) | 
8 | COc1ccc(/C=C/c2ccc(C(=O)Nc3cc(C(=O)N4CCN(C)CC4)n(C)c3)cn2)cc1 | 0 °C | > 50000 nM | > 50 µM | > 50 µM | 
9 | COc1ccc(/C=C/c2ccc(C(=O)Nc3cc(C(=O)Nc4cc(C(=O)NCCN5CCOCC5)n(C)c4)n(C)c3)cn2)cc1 | 12 °C | 1560 nM | 1.56 µM (≈ 0.954 µg/mL) | 3.12 µM (≈ 1.91 µg/mL) | 
10 | Cn1cc(NC(=O)c2cc(NC(=O)c3ccc(/C=C/c4cnc5ccccc5c4)cc3)cn2C)cc1C(=O)NCCN1CCOCC1 [MGB-BP-3] | 20 °C | < 190 nM | 0.2 µM (≈ 0.126 µg/mL) | 0.78 µM (≈ 0.493 µg/mL) | Activity [2]: Active; Activity [4]: Active; D [13]: 1.07 10^-10 m²/s; Activity [14]: Active
11 | COc1cccc(/C=C/c2ccc(C(=O)Nc3cc(C(=O)NCCN4CCOCC4)n(C)c3)cc2)c1 | 0 °C | > 50000 nM | > 50 µM | > 50 µM | 
12 | N=C(N)c1ccc(/N=N/Nc2ccc(C(=N)N)cc2)cc1 [DIMINAZENE] |  | 500 nM |  |  | EC50 [3]: 180 nM; EC50 (Trypanosoma congolense [5]): 200 nM; EC50 (Trypanosoma congolense [6]): 2100 nM; Ratio EC50 [7]: 10.9; EC50 (Trypanosoma congolense [8]): 2300 nM; EC50 (Trypanosoma vivax): 170 nM; Ratio EC50 [9]: 5.9; Ratio EC50 [10]: 9.5; Ratio EC50 [11]: 2.6; EC50 [12]: 30 nM; EC50 (Trypanosoma congolense [16]): 130 nM; EC50 [17]: 80 nM
